Experimental data published in ChEMBL document CHEMBL4196009, “Novel vitexin-inspired scaffold against leukemia” (Eur J Med Chem, 2018).
The source made the active and inactive calls. No cut-off for these calls is given here.

Tests used:
KOPN-8 [1] = experiment: Cell cycle arrest in human KOPN8 cells assessed as accumulation at S phase at 5 uM after 24 hrs by propidium iodide staining-based flow cytometry (reference value: 66.56%); format: functional
Outline: (§1)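 KOPN-8 cells treated 24 h alongside a DMSO vehicle and a staurosporine (2.0 µM) positive control. Apoptosis was scored by FITC Annexin V / propidium iodide flow cytometry with quadrant gating (early, late apoptotic). DNA content was measured by PI staining to give the percentage of cells in G0/G1, S and G2/M. Groups were compared by t-test; error bars are SD.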

KOPN-8 [2] = experiment: Effect on c-Myc expression in human KOPN8 cells at 0.5 uM after 24 hrs by Western blot analysis relative to control; format: functional
KOPN-8 [3] = experiment: Effect on c-Myc expression in human KOPN8 cells at 0.5 uM after 3 hrs by Western blot analysis relative to control; format: functional
KOPN-8 [4] = experiment: Induction of apoptosis in human KOPN8 cells assessed as early apoptotic cells at 5 uM after 24 hrs by Annexin V-FITC/propidium iodide staining-based flow cytometry (reference value: 0.1%); format: functional; outline: as §1
SUP-B15 = experiment: Induction of apoptosis in human SUP-B15 cells assessed as late apoptotic cells at 5 uM after 24 hrs by Annexin V-FITC/propidium iodide staining-based flow cytometry (reference value: 2.2%); format: functional
KOPN-8 [5] = experiment: Induction of apoptosis in human KOPN8 cells assessed as viable cells at 10 uM after 24 hrs by Annexin V-FITC/propidium iodide staining-based flow cytometry (reference value: 85.2%); format: functional; conditions: KOPN-8, 24 h, read-out: Activity
Outline: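 KOPN-8 cells were treated for 24 h, with a DMSO vehicle control and a staurosporine positive control. Cells were stained with FITC-Annexin V and propidium iodide and analysed by flow cytometry. Quadrant gating separated viable, early apoptotic, late apoptotic (Q2) and necrotic populations.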

KOPN-8 [6] = experiment: Induction of apoptosis in human KOPN8 cells assessed as effect on Mcl-1 level at 100 uM pre-treated with NAC for 1 hr and measured after 24 hrs by Western blot analysis relative to control; format: functional
Outline: (§2)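 KOPN-8 cells were exposed to compound for 3 h and 24 h, with or without N-acetylcysteine added to a parallel set as antioxidant. Lysates were analysed by Western blot for cleaved PARP, Mcl-1, Ser-2-phosphorylated RNAPII CTD, cMyc, total Rb and pRb. Signals were compared against controls for dose-dependent change.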

Homo sapiens = species: Homo sapiens; experiment: Inhibition of RNA polymerase 2 C-terminal domain phosphorylation at Ser2 residue in human KOPN8 cells at 100 uM after 24 hrs by Western blot analysis relative to control; format: cell-based; outline: as §2
MDA-MB-231 = experiment: Cell cycle arrest in human MDA-MB-231 cells assessed as accumulation at S phase at 20 uM after 24 hrs by propidium iodide staining-based flow cytometry (reference value: 20.15%); format: functional
[7] = biological target: T1, Retinoblastoma-associated protein (Homo sapiens) (UniProt P06400); experiment: Inhibition of Rb phosphorylation in human KOPN8 cells assessed as ratio of phosphorylated Rb to total Rb levels at 10 uM pre-treated with NAC for 1 hr and measured after 3 hrs by Western blot analysis relative to control; format: cell-based
T1 sequence (whole entry): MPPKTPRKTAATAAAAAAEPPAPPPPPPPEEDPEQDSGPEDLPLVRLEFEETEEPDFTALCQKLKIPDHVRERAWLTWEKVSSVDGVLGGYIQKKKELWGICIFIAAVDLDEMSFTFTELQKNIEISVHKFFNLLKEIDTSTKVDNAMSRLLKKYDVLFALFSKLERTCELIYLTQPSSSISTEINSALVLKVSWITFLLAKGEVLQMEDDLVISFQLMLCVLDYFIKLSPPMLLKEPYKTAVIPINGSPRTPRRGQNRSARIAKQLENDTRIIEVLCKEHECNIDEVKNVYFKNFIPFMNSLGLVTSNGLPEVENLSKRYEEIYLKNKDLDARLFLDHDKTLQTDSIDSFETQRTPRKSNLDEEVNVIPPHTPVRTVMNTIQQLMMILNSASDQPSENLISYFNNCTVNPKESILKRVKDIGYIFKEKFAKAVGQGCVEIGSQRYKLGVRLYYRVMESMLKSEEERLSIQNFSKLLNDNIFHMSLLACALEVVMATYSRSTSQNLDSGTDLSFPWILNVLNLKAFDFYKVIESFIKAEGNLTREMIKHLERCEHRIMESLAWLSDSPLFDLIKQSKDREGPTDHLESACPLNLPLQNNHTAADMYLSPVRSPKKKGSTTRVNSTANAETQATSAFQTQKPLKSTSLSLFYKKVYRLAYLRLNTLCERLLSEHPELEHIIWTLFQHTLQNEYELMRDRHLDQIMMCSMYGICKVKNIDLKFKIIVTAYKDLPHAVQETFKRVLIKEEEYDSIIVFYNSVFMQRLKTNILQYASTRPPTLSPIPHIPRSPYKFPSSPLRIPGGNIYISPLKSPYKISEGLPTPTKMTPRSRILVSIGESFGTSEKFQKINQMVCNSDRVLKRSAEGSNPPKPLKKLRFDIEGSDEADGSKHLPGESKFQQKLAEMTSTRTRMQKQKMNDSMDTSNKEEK
Outline: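 KOPN-8 pre-B ALL cells were treated for 3 h and 24 h, with or without N-acetyl cysteine added to a parallel set of cells as an antioxidant/ROS quencher. Lysates were analysed by Western blot for phosphorylated Rb and total Rb. The same blots also probed PARP cleavage, Mcl-1, Ser-2-phosphorylated RNAPII CTD and cMyc.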

KOPN-8 [8] = experiment: Induction of apoptosis in human KOPN8 cells assessed as early apoptotic cells at 10 uM after 24 hrs by Annexin V-FITC/propidium iodide staining-based flow cytometry (reference value: 0.1%); format: functional; outline: as §1
MCF7 = experiment: Induction of oxidative stress in human MCF7 cells transfected with mRuby-Mito-7 with fugene assessed as increase in intracellular total ROS levels at 50 uM treated 30 mins post NAC addition measured after 1 hr by fluorimetric analysis; format: functional, cell-based
Outline: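 MCF-7 cells carried an mRuby-Cox8A mitochondrial label. They were exposed to 50 of compound, alone or together with 50 of N-acetylcysteine, for 1 h. Cells were then stained with CellROX green (ex/em 485/520 nm) plus Hoechst 33342 nuclear stain. Total and mitochondrial ROS fluorescence was imaged in live cells and quantified relative to control.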

KOPN-8 [9] = experiment: Induction of apoptosis in human KOPN8 cells assessed as downregulation of Mcl-1 level after 3 to 24 hrs by Western blot analysis; format: functional, cell-based
Outline: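 KOPN-8 cells were treated at 10–100 µM final, with or without N-acetylcysteine co-addition, for 3 h and 24 h. Lysates were analysed by Western blot for PARP cleavage, Mcl-1, phospho-Ser2 RNAPII CTD, c-Myc, total Rb and pRb. Levels are relative to the vehicle control.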

KOPN-8 [10] = experiment: Effect on c-Myc expression in human KOPN8 cells at 30 uM pre-treated with NAC for 1 hr and measured after 3 hrs by Western blot analysis relative to control; format: functional

fold change (FC) [7] | SMILES | Activity (KOPN-8 [1]) | fold change (FC) (KOPN-8 [2]) | fold change (FC) (KOPN-8 [3]) | Activity (KOPN-8 [4]) | Activity (SUP-B15) | viability at 10 µM (KOPN-8 [5]) | fold change (FC) (KOPN-8 [6]) | fold change (FC) (Homo sapiens) | Activity (MDA-MB-231) | Activity (KOPN-8 [8]) | Activity (MCF7) | Activity (KOPN-8 [9]) | fold change (FC) (KOPN-8 [10])
– | CN(C)C(=O)c1cc2cnc(Nc3ccc(N4CCNCC4)cn3)nc2n1C1CCCC1 [RIBOCICLIB] | 25.55% | 1.2 | 1 | 0.5% | 22.5% | – | – | – | – | – | – | – | –
1 | COc1ccc(-c2c(I)c(=O)c3c(OC)cc(OC)cc3n2S(=O)(=O)c2ccc(OC)cc2)cc1 | – | – | – | – | – | 8.5% | 0.2 | 0.2 | 17.81% | 0.2% | inactive | Dose-dependent effect | 1
